Test results published in ChEMBL document CHEMBL1138064, “Discovery of N-[(3R)-1-azabicyclo[2.2.2]oct-3-yl]furo[2,3-c]pyridine-5-carboxamide, an agonist of the alpha7 nicotinic acetylcholine receptor, for the potential treatment of cognitive deficits in schizophrenia: synthesis and structure--activity relationship” (J Med Chem, 2006).
Calls of active or inactive are those of the source.

Experiments:
Homo sapiens = organism: Homo sapiens; assay: Inhibition of Small conductance calcium-activated potassium channel at 1 uM
MAO-B = MAO-B (Homo sapiens, UniProt P27338); assay: Inhibition of MAO-B at 1 uM
[1] = molecular target: Sodium-dependent noradrenaline transporter (Homo sapiens) (UniProt P23975); assay: Inhibition of human NE transporter at 1 uM
Sequence of Sodium-dependent noradrenaline transporter (Homo sapiens) (P23975 whole entry): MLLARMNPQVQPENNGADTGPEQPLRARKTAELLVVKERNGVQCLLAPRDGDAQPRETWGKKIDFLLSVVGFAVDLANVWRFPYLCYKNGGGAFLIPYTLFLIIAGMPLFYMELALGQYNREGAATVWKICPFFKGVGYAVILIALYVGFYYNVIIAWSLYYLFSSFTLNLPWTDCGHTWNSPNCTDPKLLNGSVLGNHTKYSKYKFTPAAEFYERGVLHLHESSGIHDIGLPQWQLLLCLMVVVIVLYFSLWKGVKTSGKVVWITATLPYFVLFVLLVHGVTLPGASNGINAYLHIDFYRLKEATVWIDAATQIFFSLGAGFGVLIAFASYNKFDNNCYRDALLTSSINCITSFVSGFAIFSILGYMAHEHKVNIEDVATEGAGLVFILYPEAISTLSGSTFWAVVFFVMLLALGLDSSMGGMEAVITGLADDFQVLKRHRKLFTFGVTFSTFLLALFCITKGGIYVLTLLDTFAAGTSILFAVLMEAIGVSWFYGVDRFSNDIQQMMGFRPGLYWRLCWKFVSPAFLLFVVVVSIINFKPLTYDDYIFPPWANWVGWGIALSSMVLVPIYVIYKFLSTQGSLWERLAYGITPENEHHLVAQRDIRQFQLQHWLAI

[2] = molecular target: D(2) dopamine receptor (Homo sapiens) (UniProt P14416); assay: Inhibition of D2 receptor at 1 uM
Sequence of D(2) dopamine receptor (Homo sapiens) (P14416 whole entry): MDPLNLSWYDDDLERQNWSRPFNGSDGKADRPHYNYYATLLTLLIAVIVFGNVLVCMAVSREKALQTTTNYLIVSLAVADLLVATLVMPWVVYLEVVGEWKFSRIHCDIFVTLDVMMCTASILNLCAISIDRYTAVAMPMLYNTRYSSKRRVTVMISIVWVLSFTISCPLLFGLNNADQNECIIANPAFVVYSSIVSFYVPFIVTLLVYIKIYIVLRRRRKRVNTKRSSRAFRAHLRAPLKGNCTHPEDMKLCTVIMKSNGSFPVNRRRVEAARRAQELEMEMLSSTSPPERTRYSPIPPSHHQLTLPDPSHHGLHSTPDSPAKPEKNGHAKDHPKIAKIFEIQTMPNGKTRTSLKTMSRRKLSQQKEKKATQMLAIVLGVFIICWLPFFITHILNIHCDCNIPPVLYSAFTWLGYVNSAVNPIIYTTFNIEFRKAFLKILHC

[3] = molecular target: Nociceptin receptor (Homo sapiens) (UniProt P41146); assay: Inhibition of ORL1 receptor at 1 uM
Sequence of Nociceptin receptor (Homo sapiens) (P41146 whole entry): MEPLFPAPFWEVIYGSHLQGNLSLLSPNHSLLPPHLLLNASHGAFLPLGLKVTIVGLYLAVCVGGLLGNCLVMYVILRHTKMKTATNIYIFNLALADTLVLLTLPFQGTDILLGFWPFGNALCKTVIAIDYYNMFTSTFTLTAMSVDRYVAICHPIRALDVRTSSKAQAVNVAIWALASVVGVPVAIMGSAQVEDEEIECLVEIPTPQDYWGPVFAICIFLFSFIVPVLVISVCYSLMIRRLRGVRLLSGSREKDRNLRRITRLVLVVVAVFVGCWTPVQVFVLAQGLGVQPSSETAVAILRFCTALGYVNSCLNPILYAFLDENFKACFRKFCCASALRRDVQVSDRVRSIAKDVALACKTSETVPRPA

[4] = molecular target: Somatostatin receptor (Homo sapiens) (UniProt P35346+P30874+P31391+P30872+P32745); assay: Inhibition of sst receptor at 1 uM; type: protein assay
[5] = Ratio of drug level in brain against plasma in rat by MBUA method after 5 min; type: ADME, organism-based; conditions: brain and plasma
[6] = molecular target: Protein kinase C (PKC) (Homo sapiens) (UniProt O94806+P41743+P17252+P05129+Q05655+P05771+Q05513+Q02156+P24723+Q15139+Q04759); assay: Inhibition of PKC at 1 uM; type: protein assay
[7] = molecular target: Adenosine receptor A1 (Homo sapiens) (UniProt P30542); assay: Inhibition of adenosine A1 receptor at 1 uM
Sequence of Adenosine receptor A1 (Homo sapiens) (P30542 whole entry): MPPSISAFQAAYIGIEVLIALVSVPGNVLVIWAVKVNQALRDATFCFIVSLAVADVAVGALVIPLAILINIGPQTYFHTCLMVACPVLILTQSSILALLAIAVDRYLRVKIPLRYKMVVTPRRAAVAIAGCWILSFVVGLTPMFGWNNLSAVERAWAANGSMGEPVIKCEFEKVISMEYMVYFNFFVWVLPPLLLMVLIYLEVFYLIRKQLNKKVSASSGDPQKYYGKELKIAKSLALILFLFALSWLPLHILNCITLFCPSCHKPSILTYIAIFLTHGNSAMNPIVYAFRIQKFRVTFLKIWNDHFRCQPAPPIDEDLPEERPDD

[8] = molecular target: Vasopressin V1a receptor (Homo sapiens) (UniProt P37288); assay: Inhibition of V1A receptor at 1 uM
Sequence of Vasopressin V1a receptor (Homo sapiens) (P37288 whole entry, looked up): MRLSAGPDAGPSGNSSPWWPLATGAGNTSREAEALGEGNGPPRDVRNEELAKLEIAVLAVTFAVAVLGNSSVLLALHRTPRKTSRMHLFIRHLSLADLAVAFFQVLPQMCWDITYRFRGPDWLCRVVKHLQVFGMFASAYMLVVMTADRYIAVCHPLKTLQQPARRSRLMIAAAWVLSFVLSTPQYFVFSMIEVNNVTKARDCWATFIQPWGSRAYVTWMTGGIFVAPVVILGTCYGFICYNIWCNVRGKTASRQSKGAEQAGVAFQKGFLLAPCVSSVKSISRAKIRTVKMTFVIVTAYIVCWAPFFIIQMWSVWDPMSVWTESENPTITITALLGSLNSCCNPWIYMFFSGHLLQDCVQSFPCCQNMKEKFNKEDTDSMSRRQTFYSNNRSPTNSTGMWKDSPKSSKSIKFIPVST

[9] = molecular target: Endothelin-1 receptor (Homo sapiens) (UniProt P25101); assay: Inhibition of human ETA receptor at 1 uM
Sequence of Endothelin-1 receptor (Homo sapiens) (P25101 whole entry): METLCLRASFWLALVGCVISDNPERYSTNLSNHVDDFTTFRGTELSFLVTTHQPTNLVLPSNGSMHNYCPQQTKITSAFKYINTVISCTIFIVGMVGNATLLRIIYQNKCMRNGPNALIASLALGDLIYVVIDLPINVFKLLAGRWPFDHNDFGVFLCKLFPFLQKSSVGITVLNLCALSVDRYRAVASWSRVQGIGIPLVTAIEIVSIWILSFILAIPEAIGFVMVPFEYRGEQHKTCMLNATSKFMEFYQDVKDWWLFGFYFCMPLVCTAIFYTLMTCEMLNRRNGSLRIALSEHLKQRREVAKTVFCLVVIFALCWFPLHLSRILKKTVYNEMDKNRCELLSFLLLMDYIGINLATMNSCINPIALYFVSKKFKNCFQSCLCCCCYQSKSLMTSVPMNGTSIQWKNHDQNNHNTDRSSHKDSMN

[10] = molecular target: 5-hydroxytryptamine receptor 5A (Homo sapiens) (UniProt P47898); assay: Inhibition of 5HT5A receptor at 1 uM
Rattus norvegicus = assay: Reversal of amphetamine-induced gating deficit in Sprague-Dawley at 1 mg/kg, iv; type: functional, organism-based; design: dose 1 mg/kg
Summary of the method: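 Anesthetised rats; d-amphetamine 1 mg/kg iv given to disrupt auditory gating recorded in the hippocampal CA3 region (conditioning vs test responses, analogous to human P50). Agonist given iv afterwards; read-out is % gating versus amphetamine-alone. The 10 mg/kg dose was run as a separate experiment. Brain drug levels were measured after the iv doses.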

[11] = molecular target: Delta-type opioid receptor (Homo sapiens) (UniProt P41143); assay: Inhibition of human delta opioid receptor at 1 uM
Sequence of Delta-type opioid receptor (Homo sapiens) (P41143 whole entry): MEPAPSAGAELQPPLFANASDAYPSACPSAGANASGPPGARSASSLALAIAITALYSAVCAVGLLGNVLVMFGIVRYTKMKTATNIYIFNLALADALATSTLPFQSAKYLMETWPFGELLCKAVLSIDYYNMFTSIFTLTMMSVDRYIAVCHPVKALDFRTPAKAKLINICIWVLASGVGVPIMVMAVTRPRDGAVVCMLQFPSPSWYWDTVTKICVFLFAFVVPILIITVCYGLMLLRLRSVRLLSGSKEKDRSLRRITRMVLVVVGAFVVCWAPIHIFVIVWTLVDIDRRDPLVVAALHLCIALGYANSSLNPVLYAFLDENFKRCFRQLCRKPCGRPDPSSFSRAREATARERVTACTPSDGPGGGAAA

[12] = molecular target: GABA-A receptor; anion channel (Homo sapiens) (UniProt P14867+P47870+P18507+P28472+P48169+Q99928+Q9UN88+P34903+O00591+O14764+Q8N1C3+P18505+P78334+P47869+P31644+Q16445); assay: Inhibition of central BZD receptor at 1 uM; type: protein-complex assay
[13] = molecular target: Calcitonin gene-related peptide type 1 receptor (Homo sapiens) (UniProt Q16602); assay: Inhibition of CGRP receptor at 1 uM
Sequence of Calcitonin gene-related peptide type 1 receptor (Homo sapiens) (Q16602 whole entry, the tested form may be a part): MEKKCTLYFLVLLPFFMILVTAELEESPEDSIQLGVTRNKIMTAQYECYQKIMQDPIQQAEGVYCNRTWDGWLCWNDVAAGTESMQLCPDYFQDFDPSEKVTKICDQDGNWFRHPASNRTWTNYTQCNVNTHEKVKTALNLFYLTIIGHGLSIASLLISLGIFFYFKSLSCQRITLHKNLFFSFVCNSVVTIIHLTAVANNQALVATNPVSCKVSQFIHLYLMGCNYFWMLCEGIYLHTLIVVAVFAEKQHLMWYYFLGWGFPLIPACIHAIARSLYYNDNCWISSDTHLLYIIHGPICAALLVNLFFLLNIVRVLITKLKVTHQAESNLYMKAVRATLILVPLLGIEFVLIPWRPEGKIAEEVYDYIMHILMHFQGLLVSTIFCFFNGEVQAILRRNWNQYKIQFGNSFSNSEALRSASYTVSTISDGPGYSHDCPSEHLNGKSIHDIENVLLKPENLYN

[14] = Clearance in rat constant infusion model; type: ADME, organism-based; conditions: in vivo, iv
Summary of the method: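 Clearance determined in a rat constant infusion model.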

[15] = molecular target: Phosphodiesterase 3 (Homo sapiens) (UniProt Q14432+Q13370); assay: Inhibition of PDE3 at 1 uM; type: protein assay
[16] = molecular target: Atrial natriuretic peptide receptor (Homo sapiens) (UniProt P20594+P16066+P17342); assay: Inhibition of ANP receptor at 1 uM; type: protein assay
[17] = molecular target: Phospholipase A2 (Homo sapiens) (UniProt P04054); assay: Inhibition of phospholipase A2 at 1 uM
Sequence of Phospholipase A2 (Homo sapiens) (P04054 23-148 limits assumed): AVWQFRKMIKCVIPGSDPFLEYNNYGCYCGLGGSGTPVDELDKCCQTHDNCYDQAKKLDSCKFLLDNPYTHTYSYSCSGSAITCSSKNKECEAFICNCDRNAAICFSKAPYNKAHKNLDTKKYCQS

[18] = molecular target: Vasoactive intestinal polypeptide receptor 1 (Homo sapiens) (UniProt P32241); assay: Inhibition of VIP1 receptor at 1 uM
[19] = molecular target: Gastrin/cholecystokinin type B receptor (Homo sapiens) (UniProt P32239); assay: Inhibition of CCK2 receptor at 1 uM
Sequence of Gastrin/cholecystokinin type B receptor (Homo sapiens) (P32239 whole entry): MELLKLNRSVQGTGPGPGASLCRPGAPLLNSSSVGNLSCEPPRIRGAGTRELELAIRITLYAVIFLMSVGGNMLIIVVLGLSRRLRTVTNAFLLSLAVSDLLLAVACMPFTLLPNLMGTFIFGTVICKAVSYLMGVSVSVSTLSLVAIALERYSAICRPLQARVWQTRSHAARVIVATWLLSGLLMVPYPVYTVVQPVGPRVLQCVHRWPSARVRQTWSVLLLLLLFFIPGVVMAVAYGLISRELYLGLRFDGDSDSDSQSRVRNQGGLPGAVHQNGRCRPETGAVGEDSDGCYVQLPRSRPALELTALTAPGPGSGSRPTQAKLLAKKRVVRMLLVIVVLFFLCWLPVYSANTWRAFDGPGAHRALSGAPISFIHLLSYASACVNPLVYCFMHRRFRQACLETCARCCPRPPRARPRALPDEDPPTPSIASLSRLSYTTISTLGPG

[20] = molecular target: Serotonin 3 (5-HT3) receptor; assay: Activity at 5HT3 receptor expressed in SHEP1 cells by FLIPR assay; type: functional, cell-based, Homo sapiens
Summary of the method: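 Cell-based FLIPR functional assay in SH-EP1 cells expressing 5-HT3.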

[21] = molecular target: Muscarinic acetylcholine receptor M5 (Homo sapiens) (UniProt P08912); assay: Inhibition of M5 receptor at 1 uM
[22] = molecular target: Human immunodeficiency virus type 1 protease (Human immunodeficiency virus 1) (UniProt Q72874); assay: Inhibition of HIV1 protease at 1 uM
[23] = molecular target: Mu-type opioid receptor (Homo sapiens) (UniProt P35372); assay: Inhibition of human mu opioid receptor at 1 uM
Sequence of Mu-type opioid receptor (Homo sapiens) (P35372 whole entry): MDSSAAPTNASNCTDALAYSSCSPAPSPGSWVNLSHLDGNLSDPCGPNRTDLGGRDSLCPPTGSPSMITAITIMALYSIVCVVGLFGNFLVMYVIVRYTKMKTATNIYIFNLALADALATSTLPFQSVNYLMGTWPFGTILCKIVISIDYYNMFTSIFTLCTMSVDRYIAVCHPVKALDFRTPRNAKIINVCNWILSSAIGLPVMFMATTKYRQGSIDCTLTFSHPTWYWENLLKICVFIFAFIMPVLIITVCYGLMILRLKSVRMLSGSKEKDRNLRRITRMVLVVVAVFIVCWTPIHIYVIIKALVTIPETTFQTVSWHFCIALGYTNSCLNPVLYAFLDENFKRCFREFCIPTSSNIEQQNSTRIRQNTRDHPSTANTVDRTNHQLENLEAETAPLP

[24] = molecular target: Serotonin 3 (5-HT3) receptor; assay: Binding affinity to 5HT3 receptor; type: protein-complex assay, Homo sapiens
[25] = molecular target: Sodium/potassium-transporting ATPase (Homo sapiens) (UniProt P05023+P14415+P05026+P50993+P54709+P13637+Q13733+P54710); assay: Inhibition of Sodium/potassium-transporting ATPase at 1 uM; type: protein-complex assay
[26] = molecular target: L-type calcium channel, verapamil site (Homo sapiens, UniProt O60840+Q01668+Q13698+Q13936); assay: Inhibition of verapamil site of Calcium channel L type at 1 uM; type: protein assay
[27] = molecular target: Cannabinoid receptor 1 (Homo sapiens) (UniProt P21554); assay: Inhibition of CB1 receptor at 1 uM
Sequence of Cannabinoid receptor 1 (Homo sapiens) (P21554 whole entry): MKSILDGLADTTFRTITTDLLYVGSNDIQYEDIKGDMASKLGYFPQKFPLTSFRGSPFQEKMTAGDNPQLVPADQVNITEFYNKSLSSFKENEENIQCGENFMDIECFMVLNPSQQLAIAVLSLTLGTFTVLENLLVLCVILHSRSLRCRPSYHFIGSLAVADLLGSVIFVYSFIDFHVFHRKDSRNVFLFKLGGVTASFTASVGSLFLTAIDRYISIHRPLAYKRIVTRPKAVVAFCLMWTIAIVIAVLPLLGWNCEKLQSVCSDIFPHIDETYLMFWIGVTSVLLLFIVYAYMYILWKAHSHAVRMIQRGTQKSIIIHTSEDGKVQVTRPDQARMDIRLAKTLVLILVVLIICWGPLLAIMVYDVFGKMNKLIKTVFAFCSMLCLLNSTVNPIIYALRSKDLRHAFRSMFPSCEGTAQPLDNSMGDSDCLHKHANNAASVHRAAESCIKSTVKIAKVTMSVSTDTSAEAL

hERG = hERG (Homo sapiens, UniProt Q12809); assay: Inhibition of hERG expressed in HEK293 cells at 20 uM by patch clamp assay; type: toxicity, cell-based; conditions: HEK293 cells that express hERG
Summary of the method: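 hERG current (IKr) in HEK cells recorded by patch clamp; compound applied at 2 and 20 µM; % block of current reported at each concentration.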

[28] = molecular target: Adrenergic receptor alpha-1 (Homo sapiens) (UniProt P35348+P25100+P35368); assay: Inhibition of adrenergic alpha1 receptor at 1 uM; type: protein assay
[29] = molecular target: Cathepsin B (Homo sapiens) (UniProt P07858); assay: Inhibition of cathepsin B at 1 uM

O=C(N[C@H]1CN2CCC1CC2)c1cc2ccoc2cn1 [PHA-543613]
< 10%: inhibition (Homo sapiens) | inhibition at 1 µM (MAO-B) | inhibition [1] | inhibition [2] | inhibition [3] | inhibition [4] | inhibition [7] | inhibition [9] | inhibition [10] | inhibition [12] | inhibition [13] | inhibition [15] | inhibition [16] | inhibition [18] | inhibition [19] | inhibition [21] | inhibition [22] | inhibition [23] | inhibition [25] | inhibition at 1 µM [26] | inhibition [27] | inhibition [28] | inhibition [29]
628 nM: Ki [20]
50 mL/min/kg: clearance [14]
14%: inhibition [8] | inhibition [11]
511 nM: Ki [24]
29%: inhibition at 20 µM (hERG)
20%: inhibition [17]
active: Activity (Rattus norvegicus)
18%: inhibition [6]
1.5: Kp at 5 min [5]
